Laboratory results from ChEMBL document CHEMBL1121839, “Synthesis of spiro[isobenzofuran-1(3H),4'-piperidines] as potential central nervous system agents. 6. Synthesis, 13C NMR, and biological evaluation of cis- and trans-4-amino-3'-arylspiro[cyclohexane-1,1'(3'H)-isobenzofuran] derivatives” (1981).

These compounds were tested on Mus musculus (assay: Inhibition of tetrabenazine-induced ptosis in mice following i.p. administration.). Conditions: ip.
Assay type: functional
Summary of the method: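 Male CD-1 mice, groups of five, received compound i.p.; tetrabenazine methanesulfonate 40 mg/kg i.p. followed 30 min later. After another 30 min, mice were housed singly and ptosis was scored (eyes closed 2, half open 1, open 0). ED50 and 95% confidence intervals came from linear regression of ptosis scores.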
With `CN(C)[C@H]1CC[C@]2(CC1)OCc1ccccc12` the ED50 was greater than 20 mg/kg.
For `CC1O[C@]2(CC[C@@H](N(C)C)CC2)c2ccccc21` (stereo not given in full), the ED50 was 20 mg/kg.
Compound `CN[C@H]1CC[C@]2(CC1)OC(c1ccc(Cl)cc1)c1ccccc12` (stereo not given in full) has an ED50 greater than 20 mg/kg.
Compound `CCCC1(c2ccccc2)O[C@]2(CC[C@@H](N(C)C)CC2)c2ccccc21` (stereo not given in full) has an ED50 greater than 20 mg/kg.
`CN(C)[C@H]1CC[C@@]2(CC1)OC(c1ccccc1)c1ccccc12` (stereo not given in full) showed an ED50 greater than 20 mg/kg.
`CN[C@H]1CC[C@]2(CC1)OC(c1ccccc1)c1ccccc12` (stereo not given in full) was tested, and the ED50 was 2 mg/kg.
Compound `CN[C@H]1CC[C@]2(CC1)OC(c1ccc(F)cc1)c1ccccc12` (stereo not given in full) has an ED50 of 20 mg/kg.
Work on `CN[C@H]1CC[C@@]2(CC1)OC(c1ccccc1)c1ccccc12` (stereo not given in full) yielded an ED50 greater than 20 mg/kg.
`CN[C@H]1CC[C@]2(CC1)OC(c1ccccc1C)c1ccccc12` (stereo not given in full) showed an ED50 greater than 20 mg/kg.
Work on `Cc1ccccc1C1O[C@]2(CC[C@@H](N(C)C)CC2)c2ccccc21` (stereo not given in full) yielded an ED50 greater than 20 mg/kg.
`Cc1ccc(C2O[C@]3(CC[C@@H](N(C)C)CC3)c3ccccc32)cc1` (stereo not given in full) showed an ED50 greater than 20 mg/kg.
`CCC1(c2ccccc2)O[C@]2(CC[C@@H](N(C)C)CC2)c2ccccc21` (stereo not given in full) was tested, and the ED50 was greater than 20 mg/kg.
In the case of `CN(C)[C@H]1CC[C@]2(CC1)OC(c1ccc(Cl)cc1)c1ccccc12` (stereo not given in full), the ED50 is reported as greater than 20 mg/kg.
With `CN(C)[C@H]1CC[C@]2(CC1)OC(c1ccc(F)cc1)c1ccccc12` (stereo not given in full) the ED50 was 8.4 mg/kg.
Compound `CN(C)[C@H]1CC[C@]2(CC1)OC(c1ccccc1)c1ccccc12` (stereo not given in full) has an ED50 of 3.7 mg/kg.
Work on `CN(C)[C@H]1CC[C@]2(CC1)OC(C)(c1ccccc1)c1ccccc12` (stereo not given in full) yielded an ED50 greater than 20 mg/kg.
Work on `CN(C)CCC=C1c2ccccc2CCc2ccccc21` [AMITRIPTYLINE] yielded an ED50 of 1.5 mg/kg.
`CNCCCN1c2ccccc2CCc2ccccc21` [DESIPRAMINE] gave an ED50 of 0.3 mg/kg.

Each compound was assayed on Rattus norvegicus (assay: Effective concentration required for potentiation of L-5-hydroxytryptophan-induced seizures (head-twitching) in rats (administered intraperitoneally)). Conditions: ip.
Assay type: functional
Summary of the method: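 Male Wistar rats, groups of six, pretreated with pargyline HCl 75 mg/kg sc 4 h before testing. Test drug given ip (10 mL/kg) 30 min before testing, then L-5-hydroxytryptophan 1 mg/kg ip in distilled water. Head motion and coarse tremors were scored 5 min later, with continuous forelimb clonus counted as potentiation. Results are expressed as normalized percent potentiation versus vehicle control.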
Compound `CN(C)CCC=C1c2ccccc2CCc2ccccc21` [AMITRIPTYLINE] has an ED50 of 7.1 mg/kg.

Each compound was assayed on Rattus norvegicus (assay: Percent potentiation of L-5-hydroxytryptophan-induced seizures (head-twitching) at 10 mg/kg i.p. in rats). Conditions: route intraperitoneal.
Assay type: functional
Summary of the method: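 Male Wistar rats, groups of six, got pargyline HCl 75 mg/kg s.c. 4 h before testing and test drug i.p. (10 mL/kg) 30 min before. L-5-hydroxytryptophan 1 mg/kg i.p. in distilled water was then given. Rats were observed 5 min later for head motion and coarse tremors; continuous forelimb clonus counted as potentiation, normalized as percent versus vehicle control.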
For `CN(C)[C@H]1CC[C@]2(CC1)OCc1ccccc12`, the Potentiation was 0%.
`CC1O[C@]2(CC[C@@H](N(C)C)CC2)c2ccccc21` (stereo not given in full) was tested, and the Potentiation was 0%.
With `CN[C@H]1CC[C@]2(CC1)OC(c1ccc(Cl)cc1)c1ccccc12` (stereo not given in full) the Potentiation was 0%.
`CCCC1(c2ccccc2)O[C@]2(CC[C@@H](N(C)C)CC2)c2ccccc21` (stereo not given in full) was tested, and the Potentiation was 0%.
For `CN(C)[C@H]1CC[C@@]2(CC1)OC(c1ccccc1)c1ccccc12` (stereo not given in full), the Potentiation was 0%.
With `CN[C@H]1CC[C@]2(CC1)OC(c1ccccc1)c1ccccc12` (stereo not given in full) the Potentiation was 0%.
`CN[C@H]1CC[C@]2(CC1)OC(c1ccc(F)cc1)c1ccccc12` (stereo not given in full) showed a Potentiation of 0%.
Compound `CN[C@H]1CC[C@@]2(CC1)OC(c1ccccc1)c1ccccc12` (stereo not given in full) has a Potentiation of 50%.
Compound `CN[C@H]1CC[C@]2(CC1)OC(c1ccccc1C)c1ccccc12` (stereo not given in full) has a Potentiation of 50%.
Compound `Cc1ccccc1C1O[C@]2(CC[C@@H](N(C)C)CC2)c2ccccc21` (stereo not given in full) has a Potentiation of 0%.
Work on `Cc1ccc(C2O[C@]3(CC[C@@H](N(C)C)CC3)c3ccccc32)cc1` (stereo not given in full) yielded a Potentiation of 33%.
In the case of `CCC1(c2ccccc2)O[C@]2(CC[C@@H](N(C)C)CC2)c2ccccc21` (stereo not given in full), the Potentiation is reported as 0%.
In the case of `CN(C)[C@H]1CC[C@]2(CC1)OC(c1ccc(Cl)cc1)c1ccccc12` (stereo not given in full), the Potentiation is reported as 0%.
With `CN(C)[C@H]1CC[C@]2(CC1)OC(c1ccc(F)cc1)c1ccccc12` (stereo not given in full) the Potentiation was 50%.
`CN(C)[C@H]1CC[C@]2(CC1)OC(c1ccccc1)c1ccccc12` (stereo not given in full) was tested, and the Potentiation was 50%.
With `CN(C)[C@H]1CC[C@]2(CC1)OC(C)(c1ccccc1)c1ccccc12` (stereo not given in full) the Potentiation was 0%.
